Screening data as filed in PubChem.
E-sel inducer – E-selectin induction in HUVECs, primary screen, imaging, HUVEC, immunofluorescence imaging, single point. P16581. normalized: neutral wells 0, TNF-alpha wells 100. 260,000 tested, 0.37% active. AID 686992, 2013. activation, % at 7.58 µM;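 active = mean E-selectin-positive cell signal at least 10% of the positive control, reached in at least 60% of replicates, without over 20% cell loss; inconclusive = no rule given, readout overlaps actives, possibly toxicity-flagged; inactive = the rest, including those meeting only one limit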
Target sequence (P16581 whole entry, looked up): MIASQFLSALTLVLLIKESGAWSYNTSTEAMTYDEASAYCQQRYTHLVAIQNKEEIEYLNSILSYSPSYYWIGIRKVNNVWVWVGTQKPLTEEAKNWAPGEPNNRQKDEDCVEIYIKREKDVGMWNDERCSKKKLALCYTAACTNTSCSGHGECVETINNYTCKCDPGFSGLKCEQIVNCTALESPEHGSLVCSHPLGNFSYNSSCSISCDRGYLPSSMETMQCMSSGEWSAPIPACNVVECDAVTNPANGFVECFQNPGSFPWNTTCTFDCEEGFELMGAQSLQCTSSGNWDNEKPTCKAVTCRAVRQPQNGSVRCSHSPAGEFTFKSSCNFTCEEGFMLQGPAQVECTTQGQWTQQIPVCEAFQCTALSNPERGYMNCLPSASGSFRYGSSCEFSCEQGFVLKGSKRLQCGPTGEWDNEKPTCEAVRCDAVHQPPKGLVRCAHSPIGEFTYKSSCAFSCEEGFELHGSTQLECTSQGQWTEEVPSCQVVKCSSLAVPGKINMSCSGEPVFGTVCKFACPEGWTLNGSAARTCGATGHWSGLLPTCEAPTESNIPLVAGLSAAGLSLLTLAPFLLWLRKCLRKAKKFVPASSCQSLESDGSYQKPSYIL
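Material: HUVEC primary endothelial cells; Amount: 3,000 cells per well; Dosing: single concentration; Medium: EGM-2 growth medium on 0.1% gelatin-coated wells; Read-out basis: percent E-selectin-positive cells; Signal: immunofluorescence imaging; Control set: TNF-alpha, DMSO.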
C2C12 statin – suppressors of statin myotoxicity in C2C12 myotubes, primary screen, cell-based, single point, plate reader | C2C12 myotubes + simvastatin, ATP luminescence, 48 h; scaled: DMSO 0, geranylgeraniol control 100 | rescue of ATP level, % at 7.49 µM | 330,000 tested, 0.78% active;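 active = mean ATP rescue above about 67%, or every replicate alone reaching that limit, limit read from the data, passing the limit was not always enough; inconclusive = no clear call, values can overlap the other calls; inactive = mean under the limit and some replicate under it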;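 also: myotubes were challenged with 10 µM simvastatin during compound exposure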
DENV2 CPE – inhibitors of DENV2 cytopathic effect, primary screen, cell-based, plate reader, single concentration. DENV2-infected cells, cytopathic effect rescue. CPE inhibition, % at 9.99 µM. 350,000 tested, 1.7% active; in the data active = CPE inhibition above about 20%, passing the limit was not always enough; inconclusive = no clear call, values can overlap the other calls; tested in BHK-21 cells;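 also: 0% = median of neutral control wells and 100% = median of positive control wells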
An asterisk follows results filed as active. Hits are enriched below; roughly 2.2% of the tested compounds scored in any of these assays.

Screening Cc1noc(C)c1NC(=O)Nc1cccc2c1O[C@@H](CN(C)C(=O)Nc1c(C)noc1C)[C@H](C)CN([C@@H](C)CO)C2=O returned E-sel inducer -0.2, C2C12 statin -26.4 and DENV2 CPE 14.2.
CCCn1c(/N=C/c2ccccc2O)nc2ccccc21 was read as C2C12 statin -18.4.
COc1ccccc1CNc1ncnc2c1nnn2Cc1ccccc1 was read as C2C12 statin 125.8*.
For O=C(CCC(=O)N1CCOc2ccccc21)NC1CCCCCC1 the results were E-sel inducer 0.0, C2C12 statin 1.7 and DENV2 CPE -4.6.
For CN(C)C(=O)c1ccc(-c2ccccc2[C@@H]2[C@@H](C#N)N(C(=O)C3CC3)[C@@H]2CO)cc1 the results were E-sel inducer -0.1 and DENV2 CPE 39.9*.
CCOC(=O)Cc1sc(N)nc1C was read as DENV2 CPE 40.9*.
`CCCN1[C@H](C(=O)OC)[C@@H](CO)[C@@H]2Cn3c(ccc(C4=CCCC4)c3=O)[C@@H]21` gave E-sel inducer -0.2, C2C12 statin -1.9 and DENV2 CPE 84.0*.
Screening O=C(C1CCCC1)N1CC2(C1)[C@H](c1ccccc1)[C@@H](CO)N2C(=O)NC1CCCC1 returned E-sel inducer 0.1 and DENV2 CPE 18.3.
Screening C[C@@H]1CN([C@H](C)CO)C(=O)c2cc(NC(=O)Nc3ccccc3)ccc2O[C@@H]1CN(C)C(=O)Nc1ccc(C(F)(F)F)cc1 returned E-sel inducer 0.4, C2C12 statin -35.4 and DENV2 CPE -1.1.
Screening COc1cc(C)c(-c2cc(C(=O)O)c(C)o2)cc1C(C)C returned C2C12 statin 95.3*.
`CC(C)NC(=O)Nc1ccc2c(c1)C(=O)N([C@H](C)CO)C[C@@H](C)[C@H](CN(C)Cc1ccc(C(F)(F)F)cc1)OCCCC[C@H](C)O2` gave DENV2 CPE 1.7.
For CN(Cc1cn(Cc2ccccc2)nn1)C1CN(Cc2cn(Cc3ccccc3)nn2)S(=O)(=O)C1 (centres undefined) the results were E-sel inducer 0.1 and DENV2 CPE -6.9.
Screening CC(C)NC(=O)Nc1ccc2c(c1)CC(=O)N([C@@H](C)CO)C[C@@H](C)[C@@H](CN(C)Cc1ccc(Oc3ccccc3)cc1)O2 returned E-sel inducer -4.4, C2C12 statin -94.9 and DENV2 CPE -4.5.
`CC(C)NC(=O)N(C)C[C@H]1OCc2cnnn2CCCC(=O)N([C@@H](C)CO)C[C@@H]1C` gave E-sel inducer 0.1, C2C12 statin -15.4 and DENV2 CPE 45.3*.
`C[C@H]1CN([C@@H](C)CO)C(=O)c2cccc(NC(=O)CCCCCC(=O)Nc3ccccc3N)c2O[C@H]1CN(C)C` gave E-sel inducer -6.6 and DENV2 CPE -5.9.
`O=C(C[C@@H]1C[C@@H]2c3cc(NC(=O)NC4CCCCC4)ccc3O[C@@H]2[C@H](CO)O1)NCc1ccccn1` gave E-sel inducer 1.7, C2C12 statin 2.0 and DENV2 CPE 6.6.
Screening C/C=C/c1ccc([C@H]2[C@@H](CN(C)C(=O)CC)N(C(=O)NCCC)[C@H]2CO)cc1 returned E-sel inducer 0.1, C2C12 statin 6.0 and DENV2 CPE 0.2.
OCC(O)CN1CCN(c2ccccc2)CC1 (centres undefined) was read as E-sel inducer 0.0, C2C12 statin -1.1 and DENV2 CPE 11.7.
COCC(=O)N1CCCCN2[C@H](CO)[C@@H](c3ccc(C#Cc4cccnc4)cc3)[C@@H]2C1 was read as E-sel inducer 0.0 and DENV2 CPE -2.6.
`COc1cccc(NC(=O)CN(C)C(=O)c2cccc(NS(=O)(=O)c3ccccc3)c2)c1` gave E-sel inducer 1.2, C2C12 statin 12.2 and DENV2 CPE 1.7.
COc1ccccc1-c1ccc2n(c1=O)C[C@H]1[C@H](CO)[C@@H](C(=O)N3CCN(C)CC3)[C@@H]2N1CC1CC1 was read as E-sel inducer -0.1, C2C12 statin 6.1 and DENV2 CPE 4.7.
Screening Nc1nnc(SCC(=O)Nc2cccc(Cl)c2)s1 returned E-sel inducer 3.0, C2C12 statin 0.9 and DENV2 CPE 49.5*.
Screening O=C1CN(C(=O)COC(=O)CCNS(=O)(=O)c2ccc(Cl)cc2)c2ccccc2N1 returned E-sel inducer 8.2 and DENV2 CPE 0.0.
CCCC(=O)NC1CCCc2c1cnn2-c1ccc(C)c(C)c1 (centres undefined) was read as C2C12 statin 4.0 and DENV2 CPE -6.4.
